Assay [1] can be described thus: Antiproliferative activity against human NCI-460 cells after 48 hrs by MTT assay. The format is functional, cell-based. The note with it: NCI-460, 48 h. The procedure, abridged:
(§1)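 Cells in log phase seeded at about 1.0 × 10^5 cells/mL in 96-well plates, left 12 h at 37 °C, 5% CO2. Compounds dissolved in DMSO, added at 2.5, 5, 10, 20 and 50 µM, 48 h exposure. Absorbance read at 570/630 nm dual wavelength. Survival expressed relative to negative control. IC50 by Bliss method (n = 5), tests done in triplicate.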

Assay [2] is filed under the species Homo sapiens. Briefly: Inhibition of HSP90/Cdc37 interaction assessed as reversal of drug resistance by measuring ratio of IC50 for human doxorubicin-resistant NCI-H460 cells to IC50 for human NCI-H460 cells. The method in brief:
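Resistance factor is the ratio of IC50 in NCI-H460/DOX cells to IC50 in parental NCI-H460 cells. […] Values are mean ± SD of five separate experiments. Doxorubicin serves as the positive control.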

Assay [3] can be described thus: Inhibition of HSP90/Cdc37 interaction in human doxorubicin-resistant NCI-H460 cells assessed as reduction in cell proliferation after 48 hrs by MTT assay. The note with it: NCI-H460, 48 h. The procedure, abridged: as §1
For orientation: Formazan colour is commonly taken as a measure of viable cells.

Assay [4] deals with MCF7. Briefly: Antiproliferative activity against human MCF7 cells after 48 hrs by MTT assay. In kind it is functional, cell-based. The conditions noted are these: MCF7, 48 h. The method in brief: as §1
Assay [5] concerns HepG2. In words: Antiproliferative activity against human HepG2 cells after 48 hrs by MTT assay. In kind it is functional, cell-based. The conditions noted are these: HepG2, 48 h. The method in brief:
as §1

The subject of assay [6] is HCT-116. In words: Antiproliferative activity against human HCT116 cells after 48 hrs by MTT assay. In kind it is functional, cell-based. The note with it: HCT-116, 48 h. The procedure, abridged: as §1
A short description of assay [7]: Inhibition of His-tagged full-length Hsp90 (unknown origin)/GST-tagged Cdc37M (unknown origin) interaction after 1 hr by HTRF assay. Set-up: species or system Homo sapiens. The method in brief: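 TR-FRET in PBS containing 400 mM KF, pH 7.3. His-tagged full-length Hsp90 and GST-Cdc37M, each 250 nM final, incubated with compound for 1 h at 37 °C. Anti-GST-Cryptate and anti-6His-XL665 then added for a further 0.5 h at 37 °C. Excitation 320 nm, emission 665/620 nm, reported as ratio ×10,000. Negative and blank controls run in each assay.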
On the technique in general: In TR-FRET formats the signal depends on donor and acceptor labels being close together.

For assay [8], the system named is A549. In words: Antiproliferative activity against human A549 cells after 48 hrs by MTT assay. In kind it is functional, cell-based. The conditions noted are these: A549, 48 h. The procedure, abridged:
as §1

In assay [9] the test system is A549. Briefly: Inhibition of Hsp90/Cdc37 interaction in human A549 cells assessed as downregulation of Cdc37 in immunoprecipitated HSP90 complex at 10 uM after 24 hrs by Western blot analysis. The format is cell-based. The method in brief: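 A549 cells exposed to 5 and 10 µM for 24 h, geldanamycin 10 µM as comparator. Lysis in 20 mM Tris-HCl pH 7.4, 25 mM NaCl, 2 mM DTT, 20 mM Na2MoO4, 0.1% NP-40 and protease inhibitors. 500 µg protein immunoprecipitated overnight at 4 °C with anti-Hsp90 antibody, captured on protein G agarose, washed five times and boiled. Cdc37 and Hsp90 detected by Western blot, with input also blotted.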

Each structure is given as a SMILES string. Active and inactive are the calls of the source. The calls are words filed in the database; no cut-off is given here.

Consider seven compounds from ChEMBL document CHEMBL4219101, “Discovery of 18β-glycyrrhetinic acid conjugated aminobenzothiazole derivatives as Hsp90-Cdc37 interaction disruptors that inhibit cell migration and reverse drug resistance” (Bioorg Med Chem, 2018).

In general, IC50 refers to the concentration that gives 50% inhibition. For `COc1cccc2c1C(=O)c1c(O)c3c(c(O)c1C2=O)C[C@@](O)(C(=O)CO)C[C@@H]3O[C@H]1C[C@H](N)[C@H](O)[C@H](C)O1` [DOXORUBICIN], the figures for the IC50 in [1] and in [3] were 5.18 µM and 38 µM, respectively. Moreover, in assay [2], the Ratio IC50 is 7.33.
Turning to `CCOC(=O)[C@@]1(C)CC[C@]2(C)CC[C@]3(C)C(=CC(=O)[C@@H]4[C@@]5(C)CC[C@H](OC(=O)CCC(=O)Nc6nc7c(Cl)cccc7s6)C(C)(C)[C@@H]5CC[C@]43C)[C@@H]2C1`, the IC50 in [1] was found to be 14 µM; in assay [4], 15 µM; in assay [5], 17 µM; in [6] it was 15.4 µM; in assay [3], 18.1 µM; in assay [7], 1.67 µM. This compound displayed an IC50 in [8] of 13.6 µM. Moreover, in [2], the Ratio IC50 came out at 1.29.
For `CCOC(=O)[C@@]1(C)CC[C@]2(C)CC[C@]3(C)C(=CC(=O)[C@@H]4[C@@]5(C)CC[C@H](OC(=O)CCC(=O)Nc6nc7ccccc7s6)C(C)(C)[C@@H]5CC[C@]43C)[C@@H]2C1`, the IC50 was 16.4 µM in assay [1]; 20.5 µM in assay [4]; 25.8 µM in assay [5]; 22.3 µM in assay [6]; 19.2 µM in [3]; 9.09 µM in assay [7]. In assay [8], the IC50 was determined as 18.8 µM. In addition, in assay [2], the Ratio IC50 was 1.17.
Regarding `COC1=C2C[C@@H](C)C[C@H](OC)[C@H](O)[C@@H](C)/C=C(\C)[C@H](OC(N)=O)[C@@H](OC)/C=C\C=C(/C)C(=O)NC(=CC1=O)C2=O`, the inhibition entry in assay [9] was “inactive”.
On to `CCOC(=O)[C@@]1(C)CC[C@]2(C)CC[C@]3(C)C(=CC(=O)[C@@H]4[C@@]5(C)CC[C@H](OC(=O)CCC(=O)Nc6nc7c(F)cccc7s6)C(C)(C)[C@@H]5CC[C@]43C)[C@@H]2C1`, for which the IC50 in [1] was found to be 12.5 µM; in assay [4], 10.9 µM; in assay [5], 12.5 µM; in [6] it was 10.1 µM; in assay [3], 15.4 µM; in assay [7], 1.05 µM. In [8], this compound displayed an IC50 of 9.07 µM. In addition, the Ratio IC50 in assay [2] worked out at 1.23.
As to `CCOC(=O)[C@@]1(C)CC[C@]2(C)CC[C@]3(C)C(=CC(=O)[C@@H]4[C@@]5(C)CC[C@H](OC(=O)CCC(=O)Nc6nc7ccc(Cl)cc7s6)C(C)(C)[C@@H]5CC[C@]43C)[C@@H]2C1`, the IC50 in [1] came out at 10.6 µM; in assay [4] it was 8.66 µM; in assay [5], 12.4 µM; in assay [6] it was 11 µM; in assay [3], 12 µM; in [7] it was 0.83 µM. The compound also displayed an IC50 in assay [8] of 6.09 µM. Moreover, the Ratio IC50 in assay [2] worked out at 1.13.
Consider `CC1(C)[C@@H](O)CC[C@]2(C)[C@H]3C(=O)C=C4[C@@H]5C[C@@](C)(C(=O)Nc6nc7ccccc7s6)CC[C@]5(C)CC[C@@]4(C)[C@]3(C)CC[C@@H]12`, for which the IC50 is 71.4 µM in [4]; 88 µM in assay [5]; 80.7 µM in assay [6]; 89.5 µM in [7]; 75.4 µM in assay [8].
